A selection: hits, their analogues and other compounds. The true share with any hit is near 3.8%.
Granule exo inh: blocks lytic granule exocytosis. AID 651702. inhibition, % at 10 µM. TALL-104 LAMP-1 surface exposure, flow cytometry; cells stimulated with thapsigargin and PMA. hit rate 0.66% among 360,000;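 active = inhibition above about 55%, limit read from the data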
Beta2AR agonist: agonists of human beta-2 adrenergic receptor inducing internalization; P07550; response, % (test concentration not listed); hit rate 0.43% among 340,000; Am2.2-beta2AR cells, FAP receptor internalization, flow cytometry;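 active = response above a set limit, near 3 SD of response in nonfluorescent compounds, cut at about 42% in these data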
Target sequence (P07550 whole entry, looked up): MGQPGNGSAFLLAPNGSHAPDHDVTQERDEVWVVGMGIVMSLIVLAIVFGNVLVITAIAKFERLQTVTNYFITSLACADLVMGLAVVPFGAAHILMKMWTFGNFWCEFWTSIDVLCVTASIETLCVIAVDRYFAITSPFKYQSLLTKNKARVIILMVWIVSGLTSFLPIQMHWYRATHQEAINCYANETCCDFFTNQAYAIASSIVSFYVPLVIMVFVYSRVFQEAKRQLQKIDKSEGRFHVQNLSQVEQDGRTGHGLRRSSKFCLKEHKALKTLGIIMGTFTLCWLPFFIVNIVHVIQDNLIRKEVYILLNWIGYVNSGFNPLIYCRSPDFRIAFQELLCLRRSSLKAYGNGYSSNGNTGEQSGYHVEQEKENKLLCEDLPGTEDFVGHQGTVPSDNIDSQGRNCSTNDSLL
rCAG RNA binder: r(CAG) repeat RNA binding; TO-PRO-1 dye displacement fluorescence; AID 651821; inhibition, % at 3 µM; hit rate 1.3% among 370,000;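 active = inhibition above the plate cutoff, the mean of all test compounds on that plate plus 3 SD, cut at about 35% in these data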;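 also: higher means more dye released from RNA so lower well fluorescence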
V-ATPase pHluor: yeast V-ATPase proton transport regulation by pHLuorin; response, % at 10 µM; hit rate 0.37% among 350,000; S. cerevisiae, pHLuorin cytosolic pH fluorescence; AID 504577; in the data active = response mostly above about 7.3%, no sharp cut-off; inactive = mostly below about 5.4%; also: actives read high
T cell HTS: T cell immune modulators affecting CD8 T cell-vesicle binding. response (vesicle binding), % at 7 µM. AID 2052. hit rate 0.068% among 330,000. 2C CD8+ T cell-vesicle binding, flow cytometry; stronger effect = lower value;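 active = response, share of CD8 T cells binding vesicles, and their 90th percentile fluorescence all below set limits, cut at about 80% in these data, passing the limit was not always enough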;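 also: values below 100% mean blocked vesicle binding to the CD8+ T cells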
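System: murine 2C transgenic CD8+ T lymphocytes; also added: QL9-loaded Drosophila micro-vesicles; times: binding 1.5 h at 37 °C; measured by: flow cytometry, PE anti-B7-1 (FL2) versus Alexa647 anti-CD8 (FL8), PFA-fixed; control set: Peptide-free naked vesicles (low) and QL9 vesicles with 0.7% DMSO vehicle (high)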
MPTP inh: blocks calcium-induced mitochondrial swelling; hit rate 1.4% among 360,000; inhibition, % at 10 µM; isolated mouse mitochondria, Ca2+ swelling absorbance, 30 min;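 active = inhibition of 50% or more, scaled per plate between neutral and stimulator controls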
Beta2AR ag CP1: activates human beta-2 adrenergic receptor; shares compounds with Beta2AR agonist; hit rate 25% among 1,100; Am2.2-beta2AR cells, FAP surface receptor, flow cytometry; stronger effect = lower value; percent response (surface receptor), % at 10 µM;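 active = surface receptor percent response at or below 58%, roughly 3 SD from nonfluorescent compounds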
FAP fluor counter: counter-screen for beta-2AR agonists: fluorescence in Am2.2 cells; shares compounds with Beta2AR agonist; FAP fluorogen flow cytometry, fluorescence counterscreen; stronger effect = lower value; calls only at 10 µM; 1,100 tested, under 10 active; AID 588765;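 active = percent response below a set limit in fluorescence channel 1 and below 50% in channel 8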
A number is an active result; - = inactive; . = not tested or not shown.

SMILES	Granule exo inh	Beta2AR agonist	rCAG RNA binder	V-ATPase pHluor	T cell HTS	MPTP inh	Beta2AR ag CP1	FAP fluor counter
CCOc1ccc(NC(=O)Nc2ccc3c(c2)nnn3C)cc1	-	60	-	-	-	-	-	-
COC(=O)c1cc2c(c3c4cc(F)ccc4n(S(=O)(=O)c4cccc(C)c4)c13)C(=O)N(c1ccc(OC)cc1)C2	.	.	-	.	.	.	.	.
CC(/C=C/c1ccccc1)=N\NC(N)=S	-	-	-	-	-	-	-	-
O=C(c1ccc2c(c1)OCO2)N1CCC(Oc2cccnc2)CC1	.	.	-	.	.	.	.	.
O=C(CCn1c(=O)[nH]c2ccsc2c1=O)NCc1ccc(F)cc1	-	-	-	-	-	-	-	-
CC(C)Cc1nc2oc3c(Cl)ncnc3c2c2c1CCC2	-	110	-	-	-	-	20	-
COc1ccccc1/C=C/c1onc(C)c1S(=O)(=O)N1CCC(C(=O)NC(C)C)CC1	-	44.0	-	-	-	-	-	-
CCOc1cccc(CN2CCC(Oc3ccc(C(=O)N4CCCC4)cc3)CC2)c1	-	-	-	-	-	-	-	-
COC(=O)[C@]1(CNC(=O)C(C)(C)C)CC(=O)N(C)[C@@H]1c1ccccc1	.	.	-	.	.	.	.	.
CCN1CCN(c2ccc(NC(=O)c3ccc(Br)o3)cc2)CC1	-	-	-	-	.	-	-	-
CCCC(=O)N1CCN(c2ccc(NC(=O)c3ccc(Br)o3)cc2)CC1	-	-	-	-	-	-	-	-
COc1ccc(-n2c(SCC(N)=O)nnc2-c2ccc(NS(=O)(=O)c3ccc(C)cc3)cc2)cc1	-	55.4	-	.	-	-	-	-
COc1cc(-c2cc(N)n(S(=O)(=O)c3ccccc3)n2)cc(OC)c1OC	-	62	-	-	-	-	-	-
COC(=O)c1ccccc1NC(=O)CN1CCOCC1	-	-	-	-	-	-	.	.
CCc1ccccc1N(C)S(=O)(=O)c1ccc2[nH]cc(C(=O)O)c(=O)c2c1	-	76	-	-	-	-	-	-
Clc1ccc(-n2nnnc2Sc2ncnc3sccc23)cc1	-	54.3	-	-	-	-	34.9	-
COc1ccccc1NC(=O)c1ccccc1NS(C)(=O)=O	-	-	-	-	-	-	.	.
CCOC(=O)CS(=O)(=O)CC(=O)Nc1ccc([N+](=O)[O-])cc1OC	-	85.6	-	-	-	-	-	-
COC(=O)c1sc(-c2ccccc2)cc1NC(=O)C1CC1	-	-	-	-	-	-	.	.
Cc1cc(-c2ccccc2)nc(SCC(=O)N2CCCC2)n1	-	-	-	-	-	-	-	-
CC(NCCC(Cc1ccccc1)c1ccco1)c1ccccc1 (stereo not drawn)	-	-	-	-	-	-	.	.
Cc1ccc2cccc(NS(=O)(=O)c3ccccc3)c2n1	.	.	-	.	-	.	-	-
Cc1cccc(C)c1NC(=O)Cn1nnc(-c2ccc(N3CCOCC3)cc2)n1	-	-	-	-	-	-	-	-
O=C(NC1CCCCN(Cc2ccc(Cl)cc2)C1=O)c1cccc(F)c1 (stereo not drawn)	.	.	-	.	.	.	.	.
N#Cc1c(Nc2ccccc2C(F)(F)F)s[nH]c1=O	-	-	-	-	-	-	.	.
SMILES	Granule exo inh	Beta2AR agonist	rCAG RNA binder	V-ATPase pHluor	T cell HTS	MPTP inh	Beta2AR ag CP1	FAP fluor counter
Cc1cc(NS(=O)(=O)c2ccc(NC(=O)CSc3nnc(-c4ccncc4)n3Cc3ccco3)cc2)nc(C)n1	.	.	-	.	.	.	.	.
O=C(Oc1ccc2ccccc2c1)c1ccco1	-	-	-	-	-	-	.	.
O=C(CCCCCn1c(=O)[nH]c2ccsc2c1=O)NCc1ccc2c(c1)OCO2	-	113	-	-	-	-	26	-
Cc1cc(C)cc(N2C(=O)CC(Sc3nnnn3-c3ccccc3)C2=O)c1 (stereo not drawn)	-	51	-	-	-	-	-	-
Cc1ccc(OCc2cc(C(=O)NC3CCc4ccccc43)no2)cn1 (stereo not drawn)	-	-	-	-	-	-	-	-
O=C(NCCCN1CCN(CCCNC(=O)c2ccccc2F)CC1)c1ccccc1F	-	-	-	-	-	-	-	-
COc1ccc(NC(=O)C2CCCN(S(C)(=O)=O)C2)cc1 (stereo not drawn)	-	-	-	-	-	-	.	.
O=C(CN1CCN(Cc2ccccc2)CC1)Nc1ccc(N2CCOCC2)cc1	-	50.3	-	-	-	-	-	-
O=C(Nc1ccccc1Cl)Nc1ccccc1Cl	-	-	-	-	-	-	.	.
Cc1ccnc(NC(=O)c2ccc([N+](=O)[O-])o2)c1	-	49.4	-	-	-	-	-	-
O=C(NCCc1ccc(Cl)cc1)c1ccc2c(c1)ncn2C1CCCCC1	.	.	-	.	.	.	.	.
COc1ccc(C(=O)NCCCN2CCN(CCCNC(=O)c3ccc(OC)c(OC)c3)CC2)cc1OC	-	-	-	-	.	-	-	-
CC(C)CN1C(=O)N2CCc3ccccc3C2CS1(=O)=O (stereo not drawn)	.	.	-	.	.	.	.	.
COCCNC(=O)c1c(N)n(CCCn2ccnc2)c2nc3ccccc3nc12	-	65	-	-	-	-	-	-
COc1ccc(CCN(C)c2ncnc3sccc23)cc1OC	-	-	-	-	-	-	.	.
Cc1cc(C(=O)COC(=O)CNS(=O)(=O)c2ccc3ccccc3c2)c(C)n1-c1ccccc1	-	46.9	-	-	-	-	-	-
COc1ccc(Cl)c(NC(=O)Cn2nnc(-c3ccccc3N)n2)c1	-	-	-	-	-	-	-	-
CCC(=O)Nc1ccc2c(c1)OCCO2	-	-	-	-	-	-	.	.
O=C(Nc1ccc(S(=O)(=O)N2CCCCC2c2cccnc2)cc1)c1ccccc1F (stereo not drawn)	-	-	-	-	-	-	-	-
CCN1CCCCC(NC(=O)c2cccc(C(F)(F)F)c2)C1=O (stereo not drawn)	.	.	-	.	.	.	.	.
Cc1ccc(C(=O)NCCNC(=O)c2ccc(C)nc2)cc1	-	60.6	-	-	-	-	-	-
CN(C(=O)c1ccc(NC(=O)Cc2cccc(NC(=O)C3CCN(C(=O)C4CC4)CC3)c2)cc1)C1CCCC1	-	-	-	-	-	-	-	-
Cc1ccc(OCc2cc(C(=O)NCc3cc(F)ccc3C)no2)cn1	-	-	-	-	.	-	-	-
CC(=O)c1sc(N/N=C/c2cccc(O)c2)nc1C	-	-	-	-	-	-	.	.

From PubChem BioAssay
